Consider 16 molecules from ChEMBL document CHEMBL1144984, “Synthesis and antibacterial activity of pyrroloaryl-substituted oxazolidinones” (2003).

Holding throughout (type): functional
In assay [1] the test system is Staphylococcus aureus. The experiment in a line: Minimum inhibitory concentration against Staphylococcus aureus broth. Put shortly: (§1)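 Broth microdilution MIC run by National Committee for Clinical Laboratory Standards methods, with linezolid as standard. MIC is the lowest compound concentration inhibiting visible growth.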
The test system of assay [2] is Staphylococcus aureus. Nature of the assay: Minimum inhibitory concentration against methicillin resistant Staphylococcus aureus OC 2878. Put shortly: (§2)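 Broth microdilution per NCCLS methods; MIC read as the lowest compound concentration inhibiting visible growth. Linezolid run as standard. Strains from a four-strain Gram-positive screening panel: S. aureus OC 2878 is methicillin-resistant, E. faecium OC 3312 is vancomycin-resistant.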

The next assay relates to Enterococcus faecalis. The experiment in a line: Minimum inhibitory concentration against Enterococcus faecalis ATTCC 29212. Put shortly:
as §1

The test system of assay [3] is Staphylococcus aureus. The experiment in a line: Minimum inhibitory concentration against Staphylococcus aureus OC 4172 in precense of 50% mouse serum. In short, it runs like this: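 Broth microdilution MIC against S. aureus OC 4172 (Smith, methicillin-susceptible) with 50% mouse serum in the medium, to gauge protein binding or serum inactivation. Run by NCCLS methods with linezolid as standard. MIC is the lowest concentration inhibiting visible growth.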

Another assay deals with Enterococcus faecium. Nature of the assay: Minimum inhibitory concentration against vancomycin resistant Enterococcus faecium OC 3312. Put shortly:
as §2

Assay [4] concerns Mus musculus. Nature of the assay: Effective dose of compound after oral administration in murine model infected with Staphylococcus aureus OC4172 (Smith) was determined. Put shortly: (§3)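 Murine model of lethal systemic infection, with compound given orally. ED50 is the dose protecting 50% of mice from death, expressed in mg/kg/day.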
For assay [5], the system named is Mus musculus. The experiment in a line: Effective dose of compound after oral administration in mice with Staphylococcus aureus OC4172 (Smith) was determined. In short, it runs like this: as §3

In brackets after ≈: the same amount, converted by molar mass.

As to `CC(=O)NC[C@H]1CN(c2ccc(N3Cc4ccncc4C3)c(F)c2)C(=O)O1`, the MIC in the assay with Staphylococcus aureus [1] is 1 mg/L (≈ 2.7 µM); against Staphylococcus aureus [2], 0.5 mg/L (≈ 1.35 µM); with Enterococcus faecalis, 1 mg/L (≈ 2.7 µM); in the assay on Staphylococcus aureus [3], 1 mg/L (≈ 2.7 µM); against Enterococcus faecium, 1 mg/L (≈ 2.7 µM).
With `CC(=O)NC[C@H]1CN(c2ccc(N3Cc4ncccc4C3=O)c(F)c2)C(=O)O1`, the minimum inhibitory concentration (MIC) in the assay on Staphylococcus aureus [1] was determined as 16 mg/L (≈ 41.6 µM); against Staphylococcus aureus [2], 4 mg/L (≈ 10.4 µM); against Enterococcus faecalis, 16 mg/L (≈ 41.6 µM); in the assay on Staphylococcus aureus [3] it was 8 mg/L (≈ 20.8 µM); in the assay on Enterococcus faecium, 8 mg/L (≈ 20.8 µM).
As to `CC(=O)NC[C@H]1CN(c2ccc(N3CCOCC3)c(F)c2)C(=O)O1` [LINEZOLID], the minimum inhibitory concentration (MIC) in the assay on Staphylococcus aureus [2] was determined as 1 mg/L (≈ 2.96 µM); against Enterococcus faecium, 2 mg/L (≈ 5.93 µM). Besides, in the assay on Mus musculus [4], it took a dose of 8 mg/kg/day to reach the 50% effect level (ED50).
Turning to `CC(=O)NC[C@H]1CN(c2ccc(N3C(=O)c4cccnc4C3=O)c(F)c2)C(=O)O1`, the MIC in the assay with Staphylococcus aureus [1], in the assay with Enterococcus faecalis, against Staphylococcus aureus [3] and in the assay on Enterococcus faecium was above 128 mg/L throughout.
Consider `CC(=O)NC[C@H]1CN(c2ccc(-n3cc4cccnc4c3)c(F)c2)C(=O)O1`, for which the minimal inhibitory concentration (MIC) in the assay with Staphylococcus aureus [1] is 1 mg/L (≈ 2.71 µM); in the assay with Staphylococcus aureus [2], 0.5 mg/L (≈ 1.36 µM); against Enterococcus faecalis, 1 mg/L (≈ 2.71 µM); with Staphylococcus aureus [3], 2 mg/L (≈ 5.43 µM); in the assay on Enterococcus faecium it was 1 mg/L (≈ 2.71 µM).
Consider `CC(=O)NC[C@H]1CN(c2ccc(N3C(=O)c4ccccc4C3=O)c(F)c2)C(=O)O1`, for which the MIC with Staphylococcus aureus [1] came out at 32 mg/L (≈ 80.5 µM); against Staphylococcus aureus [2], 16 mg/L (≈ 40.3 µM); against Enterococcus faecalis, 64 mg/L (≈ 161 µM); in the assay with Staphylococcus aureus [3] it was 128 mg/L (≈ 322 µM); in the assay with Enterococcus faecium it was 32 mg/L (≈ 80.5 µM).
With `CCN(Cc1ccccn1)c1ccc(N2C[C@H](CNC(C)=O)OC2=O)cc1F`, the MIC against Staphylococcus aureus [1], against Enterococcus faecalis, with Staphylococcus aureus [3] and against Enterococcus faecium was above 128 mg/L each time.
In the case of `CCN(Cc1cccnc1)c1ccc(N2C[C@H](CNC(C)=O)OC2=O)cc1F`, the MIC against Staphylococcus aureus [1] was determined as 16 mg/L (≈ 41.4 µM); against Staphylococcus aureus [2], 8 mg/L (≈ 20.7 µM); in the assay on Enterococcus faecalis, 16 mg/L (≈ 41.4 µM); against Staphylococcus aureus [3], 32 mg/L (≈ 82.8 µM); against Enterococcus faecium, 16 mg/L (≈ 41.4 µM).
In the case of `CC(=O)NC[C@H]1CN(c2ccc(N3Cc4ccccc4C3)c(F)c2)C(=O)O1`, the MIC worked out at 4 mg/L (≈ 10.8 µM) against Staphylococcus aureus [1]; 1 mg/L (≈ 2.71 µM) against Staphylococcus aureus [2]; 4 mg/L (≈ 10.8 µM) in the assay on Enterococcus faecalis; 16 mg/L (≈ 43.3 µM) against Staphylococcus aureus [3]; 4 mg/L (≈ 10.8 µM) in the assay with Enterococcus faecium. The same molecule showed a median effective dose (ED50) in the assay with Mus musculus [5] above 80 mg/kg/day.
As to `CC(=O)NC[C@H]1CN(c2ccc(N3Cc4cccnc4C3)c(F)c2)C(=O)O1`, the MIC in the assay on Staphylococcus aureus [1] turned out to be 0.5 mg/L (≈ 1.35 µM); against Staphylococcus aureus [2] it was 0.25 mg/L (≈ 0.675 µM); in the assay on Enterococcus faecalis it was 0.5 mg/L (≈ 1.35 µM); against Staphylococcus aureus [3] it was 1 mg/L (≈ 2.7 µM); with Enterococcus faecium it was 0.5 mg/L (≈ 1.35 µM).
Take `CC(=O)NC[C@H]1CN(c2ccc(-n3cc4cncnc4c3)c(F)c2)C(=O)O1`: the minimal inhibitory concentration (MIC) amounted to 1 mg/L (≈ 2.71 µM) with Staphylococcus aureus [1]; 1 mg/L (≈ 2.71 µM) with Staphylococcus aureus [2]; 1 mg/L (≈ 2.71 µM) in the assay with Enterococcus faecalis; 2 mg/L (≈ 5.41 µM) against Staphylococcus aureus [3]; 0.5 mg/L (≈ 1.35 µM) with Enterococcus faecium.
As to `CC(=O)NC[C@H]1CN(c2ccc(N3Cc4cccnc4C3=O)c(F)c2)C(=O)O1`, the MIC in the assay with Staphylococcus aureus [1] worked out at 8 mg/L (≈ 20.8 µM); in the assay with Staphylococcus aureus [2], 8 mg/L (≈ 20.8 µM); against Enterococcus faecalis, 32 mg/L (≈ 83.3 µM); with Staphylococcus aureus [3], 8 mg/L (≈ 20.8 µM); against Enterococcus faecium, 8 mg/L (≈ 20.8 µM).
Consider `CC(=O)NC[C@H]1CN(c2ccc(N3Cc4ccccc4C3=O)c(F)c2)C(=O)O1`, for which the minimal inhibitory concentration (MIC) came out at 4 mg/L (≈ 10.4 µM) in the assay with Staphylococcus aureus [1]; 4 mg/L (≈ 10.4 µM) against Staphylococcus aureus [2]; 8 mg/L (≈ 20.9 µM) in the assay on Enterococcus faecalis; 16 mg/L (≈ 41.7 µM) in the assay with Staphylococcus aureus [3]; 8 mg/L (≈ 20.9 µM) against Enterococcus faecium.
Consider `CC(=O)NC[C@H]1CN(c2ccc(N3C(=O)c4ccncc4C3=O)c(F)c2)C(=O)O1`, for which the minimum inhibitory concentration (MIC) against Staphylococcus aureus [1], against Enterococcus faecalis, in the assay with Staphylococcus aureus [3] and with Enterococcus faecium was above 128 mg/L in each case.
For the molecule `CC(=O)NC[C@H]1CN(c2ccc(-n3cc4ccncc4c3)c(F)c2)C(=O)O1`, the MIC in the assay with Staphylococcus aureus [1] was 0.5 mg/L (≈ 1.36 µM); in the assay with Staphylococcus aureus [2], 0.5 mg/L (≈ 1.36 µM); in the assay on Enterococcus faecalis, 1 mg/L (≈ 2.71 µM); against Staphylococcus aureus [3], 1 mg/L (≈ 2.71 µM); against Enterococcus faecium it was 0.5 mg/L (≈ 1.36 µM).
Consider `CC(=O)NC[C@H]1CN(c2ccc(N3Cc4cncnc4C3)c(F)c2)C(=O)O1`, for which the MIC against Staphylococcus aureus [1] worked out at 1 mg/L (≈ 2.69 µM); against Staphylococcus aureus [2], 1 mg/L (≈ 2.69 µM); in the assay on Enterococcus faecalis, 2 mg/L (≈ 5.39 µM); against Staphylococcus aureus [3] it was 2 mg/L (≈ 5.39 µM); against Enterococcus faecium, 1 mg/L (≈ 2.69 µM).

The term MIC denotes the least concentration at which growth counts as inhibited. The low end stands for a more susceptible organism, the high end for a less susceptible organism. A word on the ED50: it is the dose that gives a 50% effect, or the effect in half of the subjects. Read a low ED50 as an effect at a small dose.
